Laboratory results: ChEMBL document CHEMBL1156902, “Evaluation of 3,4-dihydroquinazoline-2(1H)-thiones as inhibitors of alpha-MSH-induced melanin production in melanoma B16 cells” (Bioorg Med Chem, 2010)
Activity calls are given as the source filed them. No cut-off for these calls is given here.

Assays:
B16 [1] = assay: Inhibition of alpha-MSH-induced melanin production in mouse B16 cells after 72 hrs; format: functional, cell-based; conditions: B16, 72 h
In short: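 B16 cells were seeded at 2.5 × 10³ per well and held 24 h at 37 °C in 5% CO₂. They were then stimulated with α-MSH for 72 h plus sample (10 nM in methods; 100 nM in results text). Cells were lysed in 1 N NaOH–10% DMSO at 80 °C. Melanin was read at A405 against a synthetic melanin standard, as the mean of 3–5 independent experiments.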

B16 [2] = assay: Inhibition of alpha-MSH-induced melanin production in mouse B16 cells at 10 uM after 72 hrs; format: functional; conditions: B16, 72 h
B16 [3] = assay: Inhibition of alpha-MSH-induced melanin production in mouse B16 cells at 100 uM after 72 hrs; format: functional; conditions: B16, 72 h
B16 [4] = assay: Cytotoxicity against mouse B16 cells assessed as viability at 1 to 30 uM after 72 hrs by MTT assay in presence of alphaMSH; format: cell-based; conditions: b16, 72 h
In short: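 B16 cells were exposed to test compound for 72 h with α-MSH (10 nM). They were then given MTT for 2 h, and the formazan was dissolved in 100% DMSO. Viability was read as optical density at 590 nm.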

[5] = biological target: T1, Tyrosinase (Mus musculus) (UniProt P11344); assay: Inhibition of mouse tyrosinase in 48 hrs alpha-MSH-induced mouse B16 cells at 0.3 to 10 uM; format: cell-based
T1 sequence (whole entry): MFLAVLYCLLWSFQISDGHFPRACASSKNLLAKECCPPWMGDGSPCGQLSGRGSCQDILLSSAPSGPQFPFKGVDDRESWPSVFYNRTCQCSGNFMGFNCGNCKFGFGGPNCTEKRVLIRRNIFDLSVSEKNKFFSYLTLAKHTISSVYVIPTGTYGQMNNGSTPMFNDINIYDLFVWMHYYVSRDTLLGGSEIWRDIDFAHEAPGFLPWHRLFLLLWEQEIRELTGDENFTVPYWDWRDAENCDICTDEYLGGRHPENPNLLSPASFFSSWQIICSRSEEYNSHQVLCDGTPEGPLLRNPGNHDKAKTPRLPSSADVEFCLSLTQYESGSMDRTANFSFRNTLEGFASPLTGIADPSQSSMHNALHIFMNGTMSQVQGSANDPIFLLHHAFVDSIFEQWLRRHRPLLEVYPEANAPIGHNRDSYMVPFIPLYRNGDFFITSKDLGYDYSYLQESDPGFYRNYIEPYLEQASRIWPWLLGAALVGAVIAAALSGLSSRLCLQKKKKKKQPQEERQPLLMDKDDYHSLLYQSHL

[6] = biological target: T1, Tyrosinase (Mus musculus); assay: Inhibition of mouse tyrosinase in 48 hrs alpha-MSH-induced mouse B16 cells by Western blot analysis; format: cell-based
In short: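 B16 cells were stimulated with α-MSH for 48 h plus compound, then lysed in Tris/NaCl/SDS/NP-40 buffer with protease inhibitors at pH 7.4. Equal protein was run on SDS-PAGE, blotted to PVDF and blocked with milk or BSA. Anti-tyrosinase (1:1000) was applied overnight at 4 °C, with GAPDH (1:5000) as internal control. Detection used an HRP secondary and ECL.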

| IC50 (B16 [1]) | SMILES | inhibition at 10 µM (B16 [2]) | further results |
| --- | --- | --- | --- |
| 1.1 µM | Cc1cccc2c1CN(CCc1ccccc1)C(=S)N2 | > 100% |  |
| 2.7 µM | Cc1ccc(CCN2Cc3cc(C)ccc3NC2=S)cc1 | > 100% |  |
| > 10 µM | Cc1ccc2c(c1)CN(CCc1cccc3ccccc13)C(=O)N2 | 5% |  |
| 2.8 µM | S=C1Nc2ccc(Cl)cc2CN1CCc1ccccc1 | > 100% |  |
| > 10 µM | Cc1ccc(CCN2Cc3cc(Cl)ccc3NC2=O)cc1 | 6% |  |
| 0.8 µM | Cc1ccc2c(c1)CN(CCc1ccccc1)C(=S)N2 | > 100% |  |
| > 10 µM | Cc1ccc2c(c1)NC(=O)N(CCc1ccccc1)C2 | 24% |  |
| > 10 µM | O=C1Nc2ccc(Cl)cc2CN1CCc1ccc(Cl)cc1 | 7% |  |
| 1.6 µM | S=C1Nc2ccc(Cl)cc2CN1CCc1ccc(Cl)cc1 | > 100% |  |
| > 10 µM | Cc1ccc2c(c1)CN(CCc1ccccc1)C(=O)N2 | 16% |  |
| 2.4 µM | Cc1ccc2c(c1)CN(CCc1cccc3ccccc13)C(=S)N2 | > 100% |  |
| > 10 µM | Cc1ccc(CCN2Cc3cc(C)ccc3NC2=O)cc1 | 10% |  |
| > 10 µM | Cc1ccc2c(c1)CN(CCc1ccc(C(C)C)cc1)C(=O)N2 | 6% |  |
| 9.8 µM | Cc1cccc2c1CN(CCc1ccccc1)C(=O)N2 | 18% |  |
|  | NC(=O)Nc1ccccc1 |  | inhibition at 100 µM (B16 [3]): 0% |
| 0.5 µM | Cc1ccc2c(c1)CN(CCc1ccc(Cl)cc1Cl)C(=S)N2 | > 100% | Activity (B16 [4]): Non-toxic; inhibition [5]: inactive; inhibition [6]: Dose-dependent effect |
| 0.8 µM | Cc1ccc2c(c1)NC(=S)N(CCc1ccccc1)C2 | > 100% |  |
| 5.5 µM | Cc1ccc(CCN2Cc3cc(Cl)ccc3NC2=S)cc1 | > 100% |  |
| > 10 µM | O=C1Nc2ccc(Cl)cc2CN1CCc1ccccc1 | 18% |  |
| 4.3 µM | Cc1ccc2c(c1)CN(CCc1ccc(Cl)cc1)C(=S)N2 | > 100% |  |
| 0.5 µM | Cc1ccc2c(c1)CN(CCc1ccc(C(C)C)cc1)C(=S)N2 | > 100% |  |
| > 10 µM | Cc1ccc2c(c1)CN(CCc1ccc(Cl)cc1)C(=O)N2 | 15% |  |
| 180 µM | OC[C@H]1O[C@@H](Oc2ccc(O)cc2)[C@H](O)[C@@H](O)[C@@H]1O [ARBUTIN] |  |  |
| > 10 µM | Cc1ccc2c(c1)CN(CCc1ccc(Cl)cc1Cl)C(=O)N2 | 11% |  |

| SMILES | IC50 (B16 [1]) | inhibition at 10 µM (B16 [2]) | further results |
| --- | --- | --- | --- |
| O=c1cc(CO)occ1O [KOJIC ACID] | 70 µM |  |  |
